Measurements pooled from the literature.
Compare with care: the assays were run in different laboratories.
Target: Ephrin type-A receptor 4 (EPHA4, Homo sapiens, UniProt P54764)

Compound | observed | method | concentration | remaining binding [%]
CN(CCCC(F)(F)F)c1nccc(-c2cnn3ncccc23)n1 | binding | – | 1 µM | 100
O=C(NCC1CCOCC1)c1n[nH]cc1NC(=O)c1c(F)cccc1F | binding | competition with immobilised ligand | 1 µM | 100
c1ccc(N2CCN(Cc3nc4ccccc4[nH]3)CC2)nc1 | cell-free assay | competition with immobilised ligand | 1 µM | 100
c1cncc(-c2cccc(Nc3nccc(NC4CCCCC4)n3)c2)c1 | binding | competition with immobilised ligand | 10 µM | 100
F[C@@H]1CCN(c2nccc(-c3cnn4ncccc34)n2)C1 | binding | – | 1 µM | 100
O=C(c1ccc(Nc2ncc(Cl)c(-c3ccc(Cl)s3)n2)cc1)N1CCC(N2CCCC2)CC1 | binding | competition with immobilised ligand | 1 µM | 84
Cc1c(NC(=O)c2cc(C(N)=O)nc3cc(F)ccc23)c(C(F)(F)F)nn1Cc1ccc(C(C)(C)C)cc1 | cell-free assay | competition with immobilised ligand | 1 µM | 100
CN(C)c1nccc(-c2cnn3ncccc23)n1 | binding | – | 1 µM | 99
O=C(c1ccc(Nc2nccc(-c3cc4ccccc4s3)n2)cc1)N1CCC(N2CCCC2)CC1 | binding | competition with immobilised ligand | 1 µM | 91
CN(c1nccc(-c2cnn3ncccc23)n1)C1CC1 | binding | – | 1 µM | 100
O=C(N1CCS(=O)(=O)CC1)N1C[C@H](c2ccc(OC(F)(F)F)cc2)C[C@H](c2nc(C3CC3)no2)C1 | cell-free assay | competition with immobilised ligand | 1 µM | 100
C[C@H]1CCN(c2nccc(-c3cnn4ncccc34)n2)C1 | binding | – | 1 µM | 86
C[C@@H](c1ccc(-n2cnc3c(N)ncnc32)cc1)N1CCc2nn(C)c(Cc3ccccc3)c2C1=O | binding | competition with immobilised ligand | 0.1 µM | 97
CC(=O)Nc1c(C(C)=O)c(=O)n(C)c2nc(-c3ccc(Cl)cc3Cl)c(-c3ccc(Cl)cc3)cc12 | cell-free assay | competition with immobilised ligand | 1 µM | 96
N[C@@H]1CCN(c2nccc(-c3cnn4ncccc34)n2)C1 | binding | – | 1 µM | 97
CNCc1ccccc1-c1csc([C@@H](C)Nc2nc(C)nc3cc(OC)c(OC)cc23)c1 | cell-free assay | competition with immobilised ligand | 1 µM | 79
CC1CCCN1c1nccc(-c2cnn3ncccc23)n1 (stereo not shown) | binding | – | 1 µM | 97
CCN1CCN(Cc2ccc(C(=O)Nc3ccc(C)c(Oc4ccc5c(c4)CC(=O)N5)c3)cc2C(F)(F)F)CC1 | binding | competition with immobilised ligand | 1 µM | 100
CNC(=O)c1ccc(Nc2ncc(C(F)(F)F)c(NCc3nccnc3N(C)S(C)(=O)=O)n2)cc1 | cell-free assay | competition with immobilised ligand | 0.1 µM | 99
O=C(NCCCN1CCOCC1)c1ccc(Nc2nccc(-c3cc4ccccc4s3)n2)cc1 | binding | competition with immobilised ligand | 1 µM | 82
CC(=O)c1c(NS(C)(=O)=O)c2cc(-c3ccc(Cl)cc3)c(-c3ccc(Cl)cc3Cl)nc2n(C)c1=O | cell-free assay | competition with immobilised ligand | 1 µM | 98
COc1cnc(Nc2cccc(S(N)(=O)=O)c2)nc1N1CCN(c2ccccc2)CC1 | binding | competition with immobilised ligand | 1 µM | 97
